Laboratory results from ChEMBL document CHEMBL4513216, “Probing the Open Global Health Chemical Diversity Library for Multistage-Active Starting Points for Next-Generation Antimalarials” (ACS Infect Dis, 2020).

Assay: Toxicity liver stage against HepG2, at 10uM
Assay type: cell-based
Parameters: test concentration 10 uM, cell line HepG2-A16-CD81EGFP
Conditions: human, HepG2-A16-CD81EGFP cells; read-out: INHIBITION
Method in brief: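 Uninfected HepG2-A16-CD81EGFP cells, 3 × 10^3 per well, 1536-well, plated on prespotted compound at 10 μM final, parasite-free screening media added to match infected plates; puromycin 10 μM positive, DMSO 0.5% negative; run in parallel with 48 h PbLuc assay at 37 °C, 5% CO2; viability by CellTiter-Glo luminescence, normalized to controls.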

Row | SMILES | cytotoxicity at 10 µM [%]
1 | CCSc1nnc(N(CCC#N)CCC#N)s1 | 4.91
2 | CC(C)(C)CN[C@@H]1CO[C@H](CNC(=O)c2ccncc2)[C@H]1O | -2.5
3 | Cn1cc(-c2nnc3sc(C4CC4)nn23)cn1 | -3.08
4 | Cn1cccc1C(=O)N1CCCC2(CCCN2S(C)(=O)=O)C1 (configuration not stated) | 6.28
5 | Cc1cnc(N2CCC3(CC2)CC(NS(C)(=O)=O)CO3)nc1 (configuration not stated) | 2.87
6 | Cc1cc(C(=O)N2CCc3ncnc(-c4cnn(C)c4)c3CC2)no1 | 8.88
7 | Cc1nccc([C@H]2C[C@@H]3CCN(S(=O)(=O)C4CC4)C[C@H]3O2)n1 | -2.3
8 | Cn1cc(N2CC3(CCN(S(C)(=O)=O)C3)CC2=O)cn1 (configuration not stated) | 9.04
9 | COCCNC(=O)c1nc2c(s1)CCCN2c1ccc(C)nn1 | 8.33
10 | COCC1COCCC12CCN(C(=O)COc1ccccc1C)CC2 (configuration not stated) | 2.08
11 | Cc1nc(N2CCCC2)nc2c1CCN(C(=O)NC(C)C)CC2 | 2.93
12 | Cc1nc2ncc3c(=O)n(C)ccc3n2n1 | -15.4
13 | Cc1ccc(C)c(C(NC(=O)C2CC2)c2cccnc2)c1 (configuration not stated) | -3.5
14 | O=C(Cn1cc(-c2ccccc2)ncc1=O)Nc1ccncc1 | 11
15 | Cc1cc(C(F)(F)F)nn1CCCNC(=O)C1CCN(S(C)(=O)=O)CC1 | -4.56
16 | O=C(c1cccnc1)N1CCOC(Cc2ccccc2Cl)C1 (configuration not stated) | 2.12
17 | CCCn1cc(Cl)c(C(=O)N2C[C@@H](O)[C@H](NC(C)=O)C2)n1 | -0.255
18 | CCN(CC)c1nc(O)cc(C(C)n2ncc3ccccc3c2=O)n1 (configuration not stated) | 2.47
19 | Cn1cc(C(=O)N2CCC(c3cc(CCO)n(C)n3)C2)cn1 (configuration not stated) | -0.0959
20 | CC(C)c1[nH]c2ncccc2c1CN1CCC(O)CC1 | 2.57
21 | Cn1ccnc1CN1CCOC(Cc2ccccc2)C1 (configuration not stated) | -0.479
22 | Cc1cncc(C2CCCN2CCO)n1 (configuration not stated) | -3.14
23 | CCOCC(=O)N1CCC(c2cc3ncccc3c(O)n2)CC1 | -30.1

Row | SMILES | cytotoxicity at 10 µM [%]
24 | CC1(C2CCN(CC(N)=O)CC2)CN(Cc2ccccc2)C(=O)CO1 (configuration not stated) | -19.9
25 | Cc1ccccc1CC(=O)N1CC[C@@](O)(CNS(C)(=O)=O)[C@H](O)C1 | -25.6
26 | COCC(=O)N1CCCC1c1nc(O)cc(C(C)C)n1 (configuration not stated) | -15.5
27 | O=C1NCCN1C1CCN(CC(O)c2ccccc2F)CC1 (configuration not stated) | -0.535
28 | CN(C)Cc1ccnc(NS(=O)(=O)CCc2ccccc2)c1 | -3.09
29 | Nc1cccnc1N1CCC(O)CC1 | 2.3
30 | O=C(Cc1cccc(O)c1)NCCNc1nccc(C(F)(F)F)n1 | 7.48
31 | Cc1cc(C)cc(NCCC(=O)NC2CCCCC2)c1 | 7.61
32 | CCCS(=O)(=O)NCC(O)c1c(Cl)cccc1Cl (configuration not stated) | 7.52
33 | COc1ccccc1CC1CCCN(C(=O)c2nccnc2N)C1 (configuration not stated) | 5.79
34 | CC(C)OCCC1CCCCN1S(C)(=O)=O (configuration not stated) | 2.43
35 | CS(=O)(=O)NCCCNC(=O)c1cnc(-c2ccsc2)s1 | -13.7
36 | CN(C)c1cccc(C(=O)Nc2cnn(CC(N)=O)c2)c1 | 3.63
37 | C[C@@H]1CN(Cc2ccc(-c3ccncc3)cc2F)CC(C(N)=O)O1 (some centres not stated) | 2.4
38 | N#CC1(NC(=O)CN2CCc3c(ncn3C3CC3)C2)CCCC1 | 12.1
39 | CN1CCOC(CNC(=O)C2(c3cccc(Cl)c3)CC2)C1 (configuration not stated) | -3.03
40 | COc1ccccc1C(=O)N(Cc1nc(C)cs1)CC1CCCO1 (configuration not stated) | 0.136
41 | CCCNC(=O)Cn1c(C)nn(C(C)(C)C)c1=O | 4.62
42 | O=C(NCCNc1cnccn1)N1CC=C(c2ccccc2)CC1 | 6.39
43 | CS(=O)(=O)NC1CCN(C(=O)c2ccc3ccccc3c2)C1 (configuration not stated) | -9.14
44 | COc1ccccc1C(C)CNC(=O)c1c(C)nn(C)c1OC (configuration not stated) | -11.4
45 | CCN1CCN(Cc2nc(C)no2)CC1 | 0.978
46 | Cc1cccc(NC(=O)[C@@H]2CCCN2Cc2ccccc2C#N)n1 | -4.11

Row | SMILES | cytotoxicity at 10 µM [%]
47 | Cc1cnn(CC2CCCN2C(=O)CCc2c(C)nn(C)c2C)c1 (configuration not stated) | 0.407
48 | NC(=O)COc1ccc(CNCc2ccc(Cl)c(F)c2)cc1 | -3.64
49 | Cc1cc(C)n(Cc2cccc(C(=O)NCCSCC(C)(C)O)c2)n1 | -6.93
50 | CC1CN(C)c2ccccc2CN1C(=O)c1cnsn1 (configuration not stated) | 0.736
51 | COc1ccc(C(C)NC(=O)NCCNc2ccccn2)c(OC)c1 (configuration not stated) | 0.00455
52 | CCOCc1ccccc1NC(=O)NCC(C)(O)c1cccs1 (configuration not stated) | -0.966
53 | Cc1cc(C)c(CNC(=O)NCC2Cc3ccccc32)c(=O)[nH]1 (configuration not stated) | -3.78
54 | CC(Cn1cccn1)NC(=O)N1CCC(NS(C)(=O)=O)CC1 (configuration not stated) | -0.508
55 | CNC(=O)CN(C)c1cncc(OCc2ccccc2)n1 | 1.15
56 | c1ccn2c(SCC3CN=C(N4CCOCC4)S3)ncc2c1 (configuration not stated) | 11.8
57 | O=C1CC(N(C(=O)COc2ccc(F)cc2F)C2CC2)C(=O)N1 (configuration not stated) | -3.59
58 | O=C(c1cncc(Br)c1)N1CCCc2c(F)cc(F)cc21 | 2.81
59 | O=C(CN(Cc1ccco1)C1CC1)Nc1ccc(Br)cn1 | -2.65
60 | Cc1cc(C)cc(C(=O)N2CCCN(CC(N)=O)CC2)c1 | -5.65
61 | Cc1cnn(CC(C)NCCc2cccs2)c1 (configuration not stated) | -1.52
62 | COc1ccc(C)cc1C(C)NCc1cnnn1C (configuration not stated) | 0.211
63 | CN(C(=O)Cn1nc(-c2ccc(F)cc2)oc1=O)C1CCS(=O)(=O)C1 (configuration not stated) | 10.7
64 | CC(C)c1nc2n(n1)CC(NCc1ccncc1)CC2 (configuration not stated) | -13.9
65 | O=C(c1ccco1)N1CC[C@@H](N2CCOCC2)[C@@H]1Cc1ccccc1 | -77
66 | CN(C)Cc1nnc2n1CCN(Cc1ccccn1)CC2 | 2.05
67 | Cc1nccc([C@@H]2C[C@@H]3CCN(Cc4ccco4)C[C@H]3O2)n1 | -2.61
68 | CC(C)c1cc(C(=O)N2CCN(C)[C@@H]3CS(=O)(=O)C[C@@H]32)no1 | 4.14
69 | COc1ccccc1CN(Cc1cccnc1)Cc1nccs1 | -1.53

Row | SMILES | cytotoxicity at 10 µM [%]
70 | Cc1noc(C)c1CCCNc1cnccn1 | 10.2
71 | Cc1cc(C)n(CCCN(C)C(=O)C2COc3ccccc3C2)n1 (configuration not stated) | -5.95
72 | COCCn1cnnc1CN(C)c1nc(N)ncc1C | -7.85
73 | O=C1CC(NCc2ccc(OC(F)F)cc2)CN1Cc1cccc(F)c1 (configuration not stated) | -5.29
74 | CCCn1ccnc1CN1CCCC(CC)(CO)C1 (configuration not stated) | 3.44
75 | O=C(NCCCO)C1(N2CCCCC2)Cc2ccccc2C1 | -3.07
76 | CCCn1ccnc1CN1CCCC(O)(CN(C)C)CC1 (configuration not stated) | 1.33
77 | c1cc(-c2cn[nH]c2)ncc1CN1CCCCC1 | -1.35
78 | OCCc1ncnn1Cc1cccc(Cl)c1 | 18.2
79 | Cc1ccc(C2CC(=O)NCc3nc(N)sc32)cc1C (configuration not stated) | -8.47
80 | CN(Cc1ccoc1)C(=O)C1CC(=O)N(Cc2ccncc2)C1 (configuration not stated) | -0.766
81 | Cc1ccc2c(c1)OC(C)(C)CC2NC(=O)C1CCN(S(C)(=O)=O)CC1 (configuration not stated) | 1.93
82 | CC(O)c1cccc(N2CCC3(CC2)Nc2ccccc2NC3=O)n1 (configuration not stated) | -10.6
83 | CCn1nc(C)c(CNC(=O)c2cn(CC3CCCO3)nn2)c1C (configuration not stated) | -2.34
84 | Cc1noc(C)c1C(=O)N(C)Cc1nc(-c2ccccn2)no1 | -6.23
85 | CN(Cc1cccc(OC(F)F)c1)Cc1nc2c(cnn2C)c(=O)[nH]1 | -0.438
86 | Cc1noc(Cl)c1CCC(=O)N1CCN(c2cnccn2)CC1 | -3.5
87 | CC1CCCCN1CCNC(=O)c1scnc1Cl (configuration not stated) | -6.27
88 | CC(=O)Nc1nc(C(=O)N2CCCC(n3ccnc3C)C2)cs1 (configuration not stated) | -9.78
89 | Cc1ncc(C(=O)NCCNC(=O)c2ccccc2)s1 | -3.67
90 | COc1ccc(C(C)N(C)Cc2nc3c(cnn3C)c(=O)[nH]2)cc1 (configuration not stated) | -7.42
91 | c1csc(-c2noc(CNC3CCc4ncnn4C3)n2)c1 (configuration not stated) | -9.3
92 | O=C(c1cc2c(s1)CCCC2)N1CCCC1Cn1cccn1 (configuration not stated) | -11.9

Row | SMILES | cytotoxicity at 10 µM [%]
93 | CCn1ccnc1CN1CCN(CC(O)c2ccc(OC)cc2)CC1 (configuration not stated) | -15.1
94 | Cc1ccc(N2CCCC(NCc3cnc(C)s3)C2)nn1 (configuration not stated) | -0.755
95 | COc1c(CNC2CCN(C(=O)C3CC3)CC2)c(C(C)C)nn1C | -4.72
96 | CNc1cc2c(nn1)CCN(C(=O)C1CCCc3ccccc31)C2 (configuration not stated) | -17.2
97 | Cc1cc(CNC(=O)N2CCCN(Cc3ccccc3)CC2)no1 | -8.26
98 | COc1ccccc1OCC(=O)NS(=O)(=O)c1ccc(Br)s1 | -8.72
99 | CN(C)C(=O)[C@]12CCCN(CC3CC3)C[C@H]1CN(c1ccccn1)C2 | 3.68
100 | Cc1ccc(C(=O)N2CCN3C[C@H](Oc4cccc(F)c4)C[C@H]3C2)cn1 | 11.2
101 | CN(Cc1ccco1)[C@@H]1CN(Cc2ccccn2)C[C@@H]2CCCO[C@@H]21 | 0.34
102 | CN(C)C(=O)COC[C@@H]1CC[C@H]2[C@H](CCN2c2ncccn2)O1 | 15.6
103 | CC(C)OCc1ncn2c1CN(CCO)CCC2 | 8.37
104 | Cc1cc(CN2C[C@H]3CCC[C@@]3(COCc3csc(C)n3)C2)no1 | 11.6
105 | Cn1cc(CN2C[C@@H]3COC[C@H](C(=O)Nc4cccnc4)[C@@H]3C2)cn1 | 9.34
106 | O=C(NCc1cncc2c1CCN(C1CCOC1)C2)c1ccco1 (configuration not stated) | 0.797
107 | Cc1cnc2n1CCN(C)C21CCN(C(=O)CC(C)C)CC1 | -5.85
108 | O=C(N1CCOCC1)N1CCc2ncnc(Oc3cccnc3)c2CC1 | -0.82
109 | CN(C)[C@@H]1CCN(C(=O)C2CCOCC2)[C@H]1Cc1ccncc1 | 1.72
110 | Cn1cccc1C(=O)N[C@@H]1CN(CC2CC2)[C@@H]2COC[C@@H]21 | 1.66
111 | COCCN1CCN(S(=O)(=O)C2CC2)Cc2ccc(C)nc21 | 3.38
112 | Cc1nc(=O)c(CC(=O)N2C[C@@H]3CC[C@H]2CN(C(=O)N(C)C)C3)c(C)[nH]1 | 7.6
